For 11 molecules, IC50 results are on record in ChEMBL document CHEMBL1159323, “Lignanamides and nonalkaloidal components of Hyoscyamus niger seeds” (J Nat Prod, 2002).

For this test, the system named is LNCaP. The experiment in a line: Cytotoxicity against human LNCAP cells after 48 hrs by MTT assay. It counts as functional, cell-based. In short, it runs like this: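 LNCaP cells (ATCC CRL1740) grown in RPMI with 10% FBS, streptomycin and penicillin at 37 °C, 5% CO2. Seeded 2 × 10^5 cells/well and exposed to a range of compound concentrations for 48 h at 37 °C. MTT was then added for 4 h at 37 °C. Formazan was dissolved in DMSO and absorbance read at 540 nm. IC50 derived; run in triplicate.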
On the technique in general: Formazan colour is commonly taken as a measure of viable cells.
Usually IC50 stands for the midpoint of a concentration-inhibition curve. Low values mean greater potency in that assay, high ones weaker potency in that assay. Regarding `COc1cc(/C=C/C(=O)OCCCCCCCCCCCCCCCCCCCCCCCCOC(=O)/C=C/c2ccc(O)c(OC)c2)ccc1O`, the half-maximal inhibitory concentration (IC50) is more than 100 µM.

As for `CCCCC/C=C\C/C=C\CCCCCCCC(=O)OC(CO)COC(=O)CCCCCCC/C=C/C/C=C/CCCCC` (stereo unspecified), the IC50 was more than 100 µM.

In the case of `CCCCC/C=C\C/C=C\CCCCCCCC(=O)OCC(O)COC(=O)CCCCCCCCCCCCCCCCCC` (stereo unspecified), the IC50 was more than 100 µM.

On to `CCCCC/C=C\C/C=C\CCCCCCCC(=O)OCC(O)CO` (stereo unspecified), for which the IC50 was more than 100 µM.

Regarding `CCCCC/C=C\C/C=C/CCCCCCCC(=O)OCC(O)COC(=O)CCCCCCC/C=C\CCCCCCCC` (stereo unspecified), the IC50 is more than 100 µM.

In turn, `COc1cc([C@@H]2c3cc(O)c(OC)cc3C=C(C(=O)NCCc3ccc(O)cc3)[C@H]2C(=O)NCCc2ccc(O)cc2)ccc1O` [CANNABISIN D] had an IC50 of 81 µM.

As to `COc1cc(/C=C(C(=O)NCCc2ccc(O)cc2)\C(=C/c2ccc(O)c(OC)c2)C(=O)NCCc2ccc(O)cc2)ccc1O` [CANNABISIN G], the half-maximal inhibitory concentration (IC50) worked out at 76 µM.

Consider `CCCCCCCCCCCCCCCCCC(=O)OCC(O)CO` (stereo unspecified) [GLYCERYL MONOSTEARATE], for which the IC50 was more than 100 µM.

For the molecule `COc1cc([C@@H]2Oc3c(OC)cc(/C=C/C(=O)NCCc4ccc(O)cc4)cc3[C@H]2C(=O)NCCc2ccc(O)cc2)ccc1O` [GROSSAMIDE], the midpoint of inhibition, the IC50, lay at 33 µM.

`COc1cc(/C=C(C(=O)NCCc2ccc(O)cc2)/C(=C/c2ccc(O)c(OC)c2)C(=O)NCCc2ccc(O)cc2)ccc1O` [HYOSCYAMIDE] returned a 50% inhibitory concentration (IC50) of more than 100 µM.

For `COc1cc(/C=C/C(=O)NCCc2ccc(O)cc2)ccc1O` [N-TRANS-FERULOYL TYRAMINE], the IC50 was more than 100 µM.
